Laboratory results from ChEMBL document CHEMBL4406856, “Structure based design, synthesis and in vitro antitumour activity of tiazofurin stereoisomers with nitrogen functions at the C-2' or C-3' positions” (Eur J Med Chem, 2019).
Calls of active or inactive are those of the source. No cut-off for these calls is given here.

Experiments:
K562 [1] = experiment: Induction of apoptosis in human K562 cells assessed as 32 kDa Caspase 3 precursor level incubated for 72 hrs by Western blot analysis (reference value: 100%); format: functional
Procedure, shortened: (§1)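 K562 cells treated for 72 h; Bcl-2, BAX, caspase 3 precursor (32 kDa), caspase 3 active subunit (18 kDa) and PARP (112 and 85 kDa) measured by Western blot and expressed as % of untreated control.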

K562 [2] = experiment: Cell cycle arrest in human K562 cells assessed as accumulation in G0/G1 phase incubated for 24 hrs by propidium iodide staining based flow cytometry (reference value: 36.28%); format: functional
Procedure, shortened: (§2)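 Exponentially growing K562 cells treated for 24 or 72 h, untreated cells as control; cells stained with propidium iodide and DNA content read by flow cytometry. Phase distribution (subG1, G0/G1, S, G2/M) taken from one-parameter histograms, subG1 scored as hypodiploid, apoptotic cells.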

K562 [3] = experiment: Induction of necrosis in human K562 cells incubated for 24 hrs by annexin V FITC and propidium iodide staining based flow cytometry relative to control; format: functional; design: concentration or dose not given beside the values
K562 [4] = experiment: Cell cycle arrest in human K562 cells assessed as accumulation in S phase incubated for 72 hrs by propidium iodide staining based flow cytometry (reference value: 36.05%); format: functional; procedure, shortened: as §2
K562 [5] = experiment: Cell cycle arrest in human K562 cells assessed as accumulation in G0/G1 phase incubated for 72 hrs by propidium iodide staining based flow cytometry (reference value: 45.43%); format: functional; procedure, shortened: as §2
K562 [6] = experiment: Potency index, ratio of doxorubicin IC50 to compound IC50 for cytotoxicity against human K562 cells incubated for 72 hrs by MTT assay; format: functional
HL-60 [7] = experiment: Potency index, ratio of doxorubicin IC50 to compound IC50 for cytotoxicity against human HL60 cells incubated for 72 hrs by MTT assay; format: functional
K562 [8] = experiment: Induction of apoptosis in human K562 cells incubated for 24 hrs by annexin V FITC and propidium iodide staining based flow cytometry relative to control; format: functional; design: concentration or dose not given beside the values
K562 [9] = experiment: Induction of apoptosis in human K562 cells assessed as reduction in cell membrane integrity at cytotoxic IC50 incubated for 72 hrs by acridine orange and ethidium bromide double staining based fluorescence microscopy; format: functional
K562 [10] = experiment: Induction of apoptosis in human K562 cells assessed as 112 kDa PARP level incubated for 72 hrs by Western blot analysis (reference value: 100%); format: functional; procedure, shortened: as §1
K562 [11] = experiment: Induction of apoptosis in human K562 cells incubated for 72 hrs by annexin V FITC and propidium iodide staining based flow cytometry relative to control; format: functional; design: concentration or dose not given beside the values
Procedure, shortened: (§3)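 K562 cells treated for 72 h, stained with Annexin V-FITC/propidium iodide and analysed by flow cytometry. Apoptotic, necrotic and live fractions scored as percent of gated cells; specific apoptosis and specific necrosis calculated from these counts.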

Raji [12] = experiment: Potency index, ratio of tiazofurin IC50 to compound IC50 for cytotoxicity against human Raji cells incubated for 72 hrs by MTT assay; format: functional
K562 [13] = experiment: Potency index, ratio of tiazofurin IC50 to compound IC50 for cytotoxicity against human K562 cells incubated for 72 hrs by MTT assay; format: functional
K562 [14] = experiment: Genotoxicity in human K562 cells assessed as increase in DNA damage at cytotoxic IC50 incubated for 72 hrs by comet assay; format: toxicity, cell-based; conditions: k562, 72 h
Procedure, shortened: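 Modified alkaline comet assay: cells set in agarose on slides, electrophoresed horizontally, stained with ethidium bromide and imaged by fluorescence microscopy. 50 comets scored per sample; mean tail moment used as the DNA-damage measure.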

K562 [15] = experiment: Cell cycle arrest in human K562 cells assessed as accumulation in sub-G1 phase incubated for 24 hrs by propidium iodide staining based flow cytometry (reference value: 1.05%); format: functional; procedure, shortened: as §2
K562 [16] = experiment: Induction of apoptosis in human K562 cells assessed as 85 kDa PARP level incubated for 72 hrs by Western blot analysis (reference value: 100%); format: functional; procedure, shortened: as §1
HeLa [17] = experiment: Potency index, ratio of tiazofurin IC50 to compound IC50 for cytotoxicity against human HeLa cells incubated for 72 hrs by MTT assay; format: functional
K562 [18] = experiment: Induction of apoptosis in human K562 cells assessed as Bax level incubated for 72 hrs by Western blot analysis (reference value: 100%); format: functional; procedure, shortened: as §1
HL-60 [19] = experiment: Potency index, ratio of tiazofurin IC50 to compound IC50 for cytotoxicity against human HL60 cells incubated for 72 hrs by MTT assay; format: functional
K562 [20] = experiment: Cell cycle arrest in human K562 cells assessed as accumulation in G2/M phase incubated for 24 hrs by propidium iodide staining based flow cytometry (reference value: 14.29%); format: functional; procedure, shortened: as §2
K562 [21] = experiment: Induction of apoptosis in human K562 cells assessed as 18 kDa Caspase 3 active subunit level incubated for 72 hrs by Western blot analysis (reference value: 100%); format: functional; procedure, shortened: as §1
K562 [22] = experiment: Cell cycle arrest in human K562 cells assessed as decrease in cell accumulation at G2/M phase incubated for 72 hrs by propidium iodide staining based flow cytometry relative to tiazofurin; format: functional; procedure, shortened: as §2
K562 [23] = experiment: Induction of apoptosis in human K562 cells assessed as Bcl2 level incubated for 72 hrs by Western blot analysis (reference value: 100%); format: functional; procedure, shortened: as §1
K562 [24] = experiment: Cell cycle arrest in human K562 cells assessed as accumulation in G2/M phase incubated for 72 hrs by propidium iodide staining based flow cytometry (reference value: 15.45%); format: functional; procedure, shortened: as §2
K562 [25] = experiment: Induction of necrosis in human K562 cells incubated for 72 hrs by annexin V FITC and propidium iodide staining based flow cytometry relative to control; format: functional; design: concentration or dose not given beside the values; procedure, shortened: as §3
K562 [26] = experiment: Cell cycle arrest in human K562 cells assessed as accumulation in S phase incubated for 24 hrs by propidium iodide staining based flow cytometry (reference value: 48.38%); format: functional; procedure, shortened: as §2
K562 [27] = experiment: Cell cycle arrest in human K562 cells assessed as accumulation in SubG1 phase incubated for 72 hrs by propidium iodide staining based flow cytometry (reference value: 3.07%); format: functional; procedure, shortened: as §2
MRC5 = experiment: Cytotoxicity against human MRC5 cells assessed as reduction in cell viability incubated for 72 hrs by MTT assay; format: cell-based; conditions: MRC5, 72 h
Procedure, shortened: (§4)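 Colorimetric MTT assay on human tumour lines K562 (chronic myeloid leukemia), HL-60 (promyelocytic leukemia), Jurkat (T cell leukemia), Raji (Burkitt's lymphoma), HT-29 (colorectal adenocarcinoma), HeLa (cervix adenocarcinoma) and normal lung fibroblast MRC-5; cells exposed to compounds for 72 h.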

K562 [28] = experiment: Antiproliferative activity against human K562 cells assessed as reduction in cell growth incubated for 72 hrs by MTT assay; format: functional, cell-based; conditions: K562, 72 h; procedure, shortened: as §4
Raji [29] = experiment: Antiproliferative activity against human Raji cells assessed as reduction in cell growth incubated for 72 hrs by MTT assay; format: functional, cell-based; procedure, shortened: as §4
Jurkat = experiment: Antiproliferative activity against human Jurkat cells assessed as reduction in cell growth incubated for 72 hrs by MTT assay; format: functional, cell-based
Procedure, shortened: as §4, with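 “h. IC50 taken as concentration giving 50% growth inhibition versus untreated control.” for “h.”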

HL-60 [30] = experiment: Antiproliferative activity against human HL60 cells assessed as reduction in cell growth incubated for 72 hrs by MTT assay; format: functional, cell-based; conditions: HL-60, 72 h
Procedure, shortened: as §4, with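 “h. IC50 taken as concentration giving 50% growth inhibition versus untreated control.” for “h.”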

HeLa [31] = experiment: Antiproliferative activity against human HeLa cells assessed as reduction in cell growth incubated for 72 hrs by MTT assay; format: functional, cell-based
Procedure, shortened: as §4, with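 “h. IC50 taken as concentration giving 50% growth inhibition versus untreated control.” for “h.”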

HT-29 = experiment: Antiproliferative activity against human HT-29 cells assessed as reduction in cell growth incubated for 72 hrs by MTT assay; format: functional, cell-based; conditions: HT-29, 72 h
Procedure, shortened: as §4, with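 “h. IC50 taken as concentration giving 50% growth inhibition versus untreated control.” for “h.”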

[32] = Ratio of compound IC50 to tiazofurin IC50 for cytotoxicity against human MRC5 cells incubated for 72 hrs by MTT assay; format: cell-based; conditions: read-out: Ratio IC50
K562 [33] = experiment: Induction of apoptosis in human K562 cells incubated for 72 hrs by annexin V FITC and propidium iodide staining based flow cytometry relative to tiazofurin; format: functional; procedure, shortened: as §3

Row | Compound | Activity (K562 [1]) [%] | Activity (K562 [2]) [%] | Activity (K562 [3]) [%] | Activity (K562 [4]) [%] | Activity (K562 [5]) [%] | Activity (K562 [8]) [%] | Activity (K562 [10]) [%] | Activity (K562 [11]) [%] | Activity (K562 [15]) [%] | Activity (K562 [16]) [%] | Activity (K562 [18]) [%] | Activity (K562 [20]) [%] | Activity (K562 [21]) [%] | fold change (FC) (K562 [22]) | Activity (K562 [23]) [%] | Activity (K562 [24]) [%] | Activity (K562 [25]) [%] | Activity (K562 [26]) [%] | Activity (K562 [27]) [%] | IC50 (MRC5) [µM] | other results
1 | NC(=O)c1csc([C@@H]2O[C@H](CO)[C@H](O)[C@H]2O)n1 | 4433.8 | 38.15 | 5.36 | 32.94 | 41.86 | 11.28 | 665.4 | 16.69 | 2.39 | 552.68 | 180.18 | 8.45 | 230.09 | 2 - 2.4 | 436.51 | 11.6 | 21.08 | 51 | 13.6 | – | Ratio IC50 (K562 [6]): 2; Ratio IC50 (HL-60 [7]): 7; Activity (K562 [9]): Active; Ratio IC50 (Raji [12]): 2 - 48; Ratio IC50 (K562 [13]): 2 - 48; Activity (K562 [14]): Toxic; Ratio IC50 (HeLa [17]): 2 - 48; Ratio IC50 (HL-60 [19]): 2 - 48
2 | [N-]=[N+]=N[C@H]1[C@H](O)[C@@H](CO)O[C@H]1c1nc(C(N)=O)cs1 | 3222.35 | 29.73 | 1.26 | 35.15 | 37.65 | 12.47 | 355.91 | 12.86 | 2.32 | 169.74 | 186.25 | 20.75 | 156.25 | 2 - 2.4 | 35.23 | 13.6 | 6.24 | 47.46 | 13.59 | > 100 | IC50 (K562 [28]): 6.28 µM; IC50 (Raji [29]): 40.5 µM; IC50 (Jurkat): > 100 µM; IC50 (HL-60 [30]): 7.55 µM; IC50 (HeLa [31]): 29.9 µM; IC50 (HT-29): 2.48 µM
3 | CC(=O)N[C@H]1[C@H](O)[C@@H](CO)O[C@H]1c1nc(C(N)=O)cs1 | 777.09 | 33.62 | 1.23 | 36.13 | 38.86 | 10.64 | 477.15 | 22.85 | 2.11 | 534.18 | 141.43 | 17.67 | 59.32 | 2 - 2.4 | 149.59 | 11.66 | 7.29 | 46.93 | 13.36 | 3.21 | IC50 (K562 [28]): 0.0061 µM; Ratio IC50 (K562 [6]): 40; IC50 (Raji [29]): 2.56 µM; Ratio IC50 (K562 [13]): 309; IC50 (Jurkat): > 100 µM; selectivity ratio at 72 h [32]: 9; fold change (FC) (K562 [33]): 2; IC50 (HL-60 [30]): 12.9 µM; IC50 (HeLa [31]): > 100 µM; IC50 (HT-29): > 100 µM
4 | NC(=O)c1csc([C@@H]2O[C@H](CO)[C@@H](O)[C@@H]2N)n1 | 1144.41 | 36.67 | 9.58 | 34.2 | 37.94 | 7.07 | 387.73 | 23.39 | 2.58 | 570.91 | 193 | 9.11 | 153.73 | 2 - 2.4 | 414.66 | 10.79 | 9.82 | 52.43 | 17.08 | > 100 | IC50 (K562 [28]): 1.97 µM; IC50 (Raji [29]): 1.03 µM; IC50 (Jurkat): 0.04 µM; fold change (FC) (K562 [33]): 2; IC50 (HL-60 [30]): 1.02 µM; IC50 (HeLa [31]): 1.03 µM; IC50 (HT-29): 23.4 µM
